An excerpt weighted towards active compounds, which were near 1% of everything screened.
eIF2B yeast act – GCN4-lacZ reporter reduction in eIF2B-epsilon mutant yeast, primary screen, S. cerevisiae, eIF2B-epsilon R284H, Beta-Glo luminescence; inhibition, % at 25 µM (by protocol); 0.91% of 27,000 active;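 active means mutant luminescence inhibited past about 50% while wild type luminescence and mutant growth stay under set limits, limit read from the data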
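Material: yeast eIF2B-epsilon R284H mutant carrying GCN4–beta-galactosidase fusion. Medium: YPD yeast growth medium. Incubation: 16 h growth with compound at 30 °C, 90 min Beta-Glo step. Signal: Beta-Glo luminescence plus absorbance at 595 nm. Evaluation: % inhibition of reporter signal and growth versus controls. Doses: 25 µM single dose.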
Yeast growth tox – yeast growth toxicity, wild-type and mutant, primary screen, cytotoxicity control for eIF2B function restoration project, wild-type and eIF2Bepsilon R284H mutant, A595; S. cerevisiae wild-type growth, A595 turbidity, 16 h; growth inhibition, % at 25 µM (by protocol); 0.3% of 30,000 active; AID 685, 2007;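 active means mutant and wild-type yeast strains alike exhibit over 30% growth inhibition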
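Test system: Wild-type and eIF2Bepsilon-R284H mutant S. cerevisiae, screened separately | Dosing: Single 25 µM compound dose in 0.2% DMSO | Schedule: 16 h compound exposure during growth at 30 °C | Detection: A595 turbidity | Evaluation: Growth inhibition (%) versus cell controls and blanks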
Of the large screens only hits and unclear results are named; the others gave an inactive call.

O=C(COC(=O)c1cccnc1Cl)c1cccc(Cl)c1	none
O=C(c1c[nH]c2ccc(S(=O)(=O)N3CCOCC3)cc2c1=O)N1CCCC1	eIF2B yeast act 60
COc1ccccc1-c1nnc(Sc2nc([N+](=O)[O-])nn2C)o1	none (no result: eIF2B yeast act)
O=C(CSc1nnc(-c2ccco2)o1)NC(=O)Cc1ccccc1	none
CCOC(=O)C1=C(CSc2nc3c(cc2C#N)CN(C)CC3)OC(N)=C(C#N)C1c1ccccc1 (stereo not drawn)	none
CCOC(=O)Cn1c(=O)c2c(nc3n2CCN3Cc2ccccc2)n(C)c1=O	eIF2B yeast act 53
O=C(NCC1CCCO1)c1ccccc1 (stereo not drawn)	none
C=CCc1c(C)c(C#N)c2nc3ccccc3n2c1NCCN(C)C	Yeast growth tox 95
Cc1cc2c(c(=O)n1CCCn1ccnc1)C(c1ccco1)C(C#N)=C(N)O2 (stereo not drawn)	none
O=C(CCC1CCCC1)N1CCN(C(=O)c2cccnc2)CC1	none
COc1ccc(-c2nnc3n2N=C(C)CS3)cc1OC	none
Nn1c(CSc2nc3ccccc3o2)nnc1CSc1nc2ccccc2o1	eIF2B yeast act 61
O=C(c1ccc(C23CC4CC(CC(C4)C2)C3)o1)N1CCOCC1	none
O=C(CN1C(=O)c2ccccc2S1(=O)=O)N1CCN(c2ccc(F)cc2)CC1	none
COc1ccc(Oc2nc3c(c(=O)n(C)c(=O)n3C)n2Cc2cccc(OC)c2)cc1	none
CCc1c(C)c(C#N)c2nc3ccccc3n2c1NCc1ccco1	none (no result: eIF2B yeast act)
CC(C)Nc1nc(NC(C)(C)C)nc(Oc2ccc(=O)n(-c3ccccc3)n2)n1	none
O=C(Cc1ccccc1)N(c1ccc(F)cc1)C1C=CS(=O)(=O)C1 (stereo not drawn)	eIF2B yeast act 56
CC(CC(=O)Nc1nc2ccccc2[nH]1)c1ccccc1 (stereo not drawn)	none
COc1cccc(/C=C/C(=O)c2c(O)cc(C)oc2=O)c1O	Yeast growth tox 34
CCN(CC)CCn1c2ccccc2c2cnc(N)c(C#N)c21	none
CCCNC(=O)Cn1nc(C(F)(F)F)c2c1CCCC2	none
O=C(CSc1nc(-c2ccccc2)cc(=O)[nH]1)N1CCOCC1	none
O=C(O)c1c[nH]c2ccc(S(=O)(=O)N3CCN(c4ccc(F)cc4)CC3)cc2c1=O	none
COc1cc(C(=S)N2CCCC2)cc(OC)c1O	eIF2B yeast act 57
O=C(Nc1ccccc1)C1CC=CCC1C(=O)OCC1CCCO1 (stereo not drawn)	Yeast growth tox 33
CCOC(=O)CSc1nc2c(c(=O)[nH]c(=O)n2C)n1C/C=C(/C)Cl	none
COc1ccc(OC)c(C2=Nn3c(nnc3-c3cccc(OC(C)C)c3)SC2)c1	eIF2B yeast act 60
CCc1cccc(NC(=O)CN(c2ccc(OC)cc2)S(=O)(=O)c2c(C)n[nH]c2C)c1	none
CCCCC(=O)NN(C)c1nc(-c2ccccc2)nnc1C(F)(F)F	none
CC(C)c1ccc2c(c1)C1(NN=C(c3ccccc3)S1)C(=O)N2 (stereo not drawn)	none
CCOC(=O)c1[nH]c(COC(=O)CCCOc2ccccc2)c(C(=O)OCC)c1C	none
c1ccc2oc(CCc3nc4ccccc4o3)nc2c1	none
Cc1ccc(-c2nnc3ccc(SCC(=O)N4CCCCC4)nn23)cc1	none (no result: Yeast growth tox)
CCOc1ccc(NS(=O)(=O)c2ccc(OCC)c3ncccc23)cc1	none
c1ccc2[nH]c(CSc3nc4ccccc4o3)nc2c1	none
CCOC(=O)c1c(N)nn(C(=O)C(C)C)c1-c1ccc(OC)cc1	none
CN1CCN(C(=O)CSc2nc(-c3ccncc3)ccc2C#N)CC1	eIF2B yeast act 71
COc1cccc(-c2nnc(-c3ccc(C(F)(F)F)cc3)o2)c1	none
Nc1ccc2oc(CCc3ccccc3)nc2c1	eIF2B yeast act 53
Clc1ccc(Nc2nc(-c3cccnc3)cs2)cc1	none
Clc1ccc2nc(N3CCCCC3)[nH]c2c1	none
Cc1ccc(SC/C(O)=C(\C#N)c2nc3ccccc3n2C)cc1	none
Cc1nnc2sc(-c3ccncc3)nn12	eIF2B yeast act 64
Cc1cccnc1Nc1nc(-c2ccc(O)cc2)cs1	Yeast growth tox 36 (no result: eIF2B yeast act)
O=c1ccnc(S/C=C/c2ccccc2)[nH]1	eIF2B yeast act 66
COC(=O)CSc1nc(-c2cccs2)ccc1C#N	none (no result: Yeast growth tox)
O=C(NCC1c2ccccc2CCN1C(=O)CN1C(=O)c2ccccc2C1=O)C1CCCCC1 (stereo not drawn)	none
CN1CCc2nc(SCCOc3ccccc3)c(C#N)cc2C1	eIF2B yeast act 70
O=C(Cc1ccc(F)cc1)N(c1ccc(F)cc1)C1C=CS(=O)(=O)C1 (stereo not drawn)	none
C=CCNC(=S)NNC(=O)C(CCCC)CC(C)(C)O (stereo not drawn)	none
CCOc1ccc(C2C(C#N)=C(N)N3C(=C2C#N)Sc2ccccc23)cc1 (stereo not drawn)	eIF2B yeast act 54
O=C(c1ccc2c(c1)OCO2)N(c1ccc(F)cc1)C1C=CS(=O)(=O)C1 (stereo not drawn)	eIF2B yeast act 56

From PubChem BioAssay
